Measurements from article PMC6923801 (Journal of medicinal chemistry, 2019).

Molecular target: human GPR68 (Homo sapiens, UniProt Q15743)
Test: GloSensor cAMP assay, proton-mediated Gs-cAMP production at human GPR68
Type: cell-based
Conditions: for Δ: difference of Log(αβ/KB) from that of 1; for Δ / −Log (KB) / Log (αβ/KB): human GPR68; for Log (α): affinity cooperativity; for Log (α) / Log (β): human GPR68, HEK293T, Gs-cAMP; for Log (α) / −Log (KB) / Log (αβ/KB) / Log (β): mean ± SEM; for −Log (KB): allosteric binding affinity from functional assay; for Log (αβ/KB): allosteric index; for Log (β): efficacy cooperativity
Summary of the method: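 HEK293T cells were transiently transfected with receptor and GloSensor cAMP plasmids, overnight (16–20 h). Cells were plated on poly-L-Lys in DMEM + 1% dFBS for 6–24 h, then loaded with 3.5 mM luciferin (HBSS, 20 mM TAPS, pH 8.40) for 1 h at 37 °C. Drug was applied in Ca/Mg-free HBSS pH buffers (MES 5.60–6.70, HEPES 6.80–8.20, TAPS 8.30–8.60) with 10 μM Ro 20-1724. Luminescence was read at 20–30 min.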

Sequence of human GPR68 (Q15743 whole entry): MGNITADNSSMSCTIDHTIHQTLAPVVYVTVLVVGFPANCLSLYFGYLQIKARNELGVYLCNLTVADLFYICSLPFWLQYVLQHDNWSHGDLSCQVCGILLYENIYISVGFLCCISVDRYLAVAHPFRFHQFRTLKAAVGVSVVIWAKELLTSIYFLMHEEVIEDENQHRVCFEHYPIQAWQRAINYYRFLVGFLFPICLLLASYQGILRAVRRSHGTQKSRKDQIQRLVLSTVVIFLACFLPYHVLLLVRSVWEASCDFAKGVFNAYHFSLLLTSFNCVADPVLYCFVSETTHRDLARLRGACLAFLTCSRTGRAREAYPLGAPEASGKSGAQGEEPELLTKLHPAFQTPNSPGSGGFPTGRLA

Row | SMILES | Kb | Δ | Log (α) | −Log (KB) | Log (αβ/KB) | Log (β)
1 | CNc1nc(NCc2ccccc2)nc(-c2ccccc2CO)n1 [Compound 5] | 30.9 µM | 0.05 |  |  |  | 
2 | CCNc1nc(NCc2ccccc2)nc(-c2ccccc2CO)n1 [Compound 6, (2-(4-(Benzylamino)-6-(ethylamino)-1,3,5-triazin-2-yl)phenyl)-methanol] | 23.4 µM | 0.03 |  |  |  | 
3 | Nc1cc(-c2ccccc2CO)nc(NCc2ccccc2)n1 [Compound 10, (2-(6-Amino-2-(benzylamino)pyrimidin-4-yl)phenyl)methanol] |  | Weak PAM | Weak PAM | Weak PAM | Weak PAM | Weak PAM
4 | Nc1nc(NCc2ccccc2)nc(-c2ccccc2)n1 [Compound 13, N^2-Benzyl-6-phenyl-1,3,5-triazine-2,4-diamine] |  | Inactive | Inactive | Inactive | Inactive | Inactive
5 | Cc1ccccc1-c1nc(N)nc(NCc2ccccc2)n1 [Compound 14, N^2-Benzyl-6-(o-tolyl)-1,3,5-triazine-2,4-diamine] |  | Weak PAM | Weak PAM | Weak PAM | Weak PAM | Weak PAM
6 | CC(=O)c1ccccc1-c1nc(N)nc(NCc2ccccc2)n1 [Compound 15, 1-(2-(4-Amino-6-(benzylamino)-1,3,5-triazin-2-yl)phenyl)ethan-1-one] |  | Weak PAM | Weak PAM | Weak PAM | Weak PAM | Weak PAM
7 | CC(O)c1ccccc1-c1nc(N)nc(NCc2ccccc2)n1 (stereo not shown) [Compound 16, 1-(2-(4-Amino-6-(benzylamino)-1,3,5-triazin-2-yl)phenyl)ethan-1-ol] |  | Weak PAM | Weak PAM | Weak PAM | Weak PAM | Weak PAM
8 | NCc1ccccc1-c1nc(N)nc(NCc2ccccc2)n1 [Compound 18, 6-(2-(Aminomethyl)phenyl)-N^2-benzyl-1,3,5-triazine-2,4-diamine] | 138 µM | −0.30 |  |  |  | 
9 | CNCc1ccccc1-c1nc(N)nc(NCc2ccccc2)n1 [Compound 19, N^2-Benzyl-6-(2-((methylamino)methyl)phenyl)-1,3,5-triazine-2,4-diamine] |  | Weak PAM | Weak PAM | Weak PAM | Weak PAM | Weak PAM
10 | Nc1nc(NCc2ccccc2)nc(-c2cccc(F)c2CO)n1 [Compound 22, (2-(4-Amino-6-(benzylamino)-1,3,5-triazin-2-yl)-6-fluorophenyl)-methanol] | 97.7 µM | −0.45 |  |  |  | 
11 | Nc1nc(NCc2ccccc2)nc(-c2ccc(F)cc2CO)n1 [Compound 23, (2-(4-Amino-6-(benzylamino)-1,3,5-triazin-2-yl)-5-fluorophenyl)-methanol] | 26.3 µM | 0.15 |  |  |  | 
12 | Nc1nc(NCc2ccccc2)nc(-c2cc(F)ccc2CO)n1 [Compound 24, (2-(4-Amino-6-(benzylamino)-1,3,5-triazin-2-yl)-4-fluorophenyl)-methanol] | 26.3 µM | 0.38 |  |  |  | 
13 | Nc1nc(NCc2ccccc2)nc(-c2c(F)cccc2CO)n1 [Compound 25, (2-(4-Amino-6-(benzylamino)-1,3,5-triazin-2-yl)-3-fluorophenyl)-methanol] | 204 µM | −0.12 |  |  |  | 
14 | Nc1nc(NCc2ccccc2)nc(-c2ccc(Cl)cc2CO)n1 [Compound 26, (2-(4-Amino-6-(benzylamino)-1,3,5-triazin-2-yl)-5-chlorophenyl)methanol] | 17.4 µM | 0.56 |  |  |  | 
15 | Nc1nc(NCc2ccccc2)nc(-c2cc(Cl)ccc2CO)n1 [Compound 27, (2-(4-Amino-6-(benzylamino)-1,3,5-triazin-2-yl)-4-chlorophenyl)methanol] | 32.4 µM | 0.47 |  |  |  | 
16 | Nc1nc(NCc2ccccc2)nc(-c2c(Cl)cccc2CO)n1 [Compound 28, (2-(4-Amino-6-(benzylamino)-1,3,5-triazin-2-yl)-3-chlorophenyl)methanol] | 37.2 µM | 0.25 |  |  |  | 
17 | COc1cccc(-c2nc(N)nc(NCc3ccccc3)n2)c1CO [Compound 29, (2-(4-Amino-6-(benzylamino)-1,3,5-triazin-2-yl)-6-methoxyphenyl)methanol] | 69.2 µM | −0.45 |  |  |  | 
18 | COc1ccc(-c2nc(N)nc(NCc3ccccc3)n2)c(CO)c1 [Compound 30] | 75.9 µM | −0.34 |  |  |  | 
19 | COc1ccc(CO)c(-c2nc(N)nc(NCc3ccccc3)n2)c1 [Compound 31, (2-(4-Amino-6-(benzylamino)-1,3,5-triazin-2-yl)-4-methoxyphenyl)methanol] | 102 µM | −0.54 |  |  |  | 

Row | SMILES | Kb | Δ | Log (α) | −Log (KB) | Log (αβ/KB) | Log (β)
20 | COc1cccc(CO)c1-c1nc(N)nc(NCc2ccccc2)n1 [Compound 32, (2-(4-Amino-6-(benzylamino)-1,3,5-triazin-2-yl)-3-methoxyphenyl)methanol] |  | Weak PAM | Weak PAM | Weak PAM | Weak PAM | Weak PAM
21 | CCOc1ccc(-c2nc(N)nc(NCc3ccccc3)n2)c(CO)c1 [Compound 37, (2-(4-Amino-6-(benzylamino)-1,3,5-triazin-2-yl)-5-ethoxyphenyl)methanol] | 42.7 µM | 0.03 |  |  |  | 
22 | CC(C)Oc1ccc(-c2nc(N)nc(NCc3ccccc3)n2)c(CO)c1 [Compound 38, (2-(4-Amino-6-(benzylamino)-1,3,5-triazin-2-yl)-5-isopropoxyphenyl)methanol] | 12.3 µM | 0.43 |  |  |  | 
23 | Nc1nc(NCc2ccccc2F)nc(-c2ccccc2CO)n1 [Compound 41, (2-(4-Amino-6-((2-fluorobenzyl)amino)-1,3,5-triazin-2-yl)-phenyl)methanol] | 53.7 µM | 0.25 |  |  |  | 
24 | Nc1nc(NCc2cccc(F)c2)nc(-c2ccccc2CO)n1 [Compound 42, (2-(4-Amino-6-((3-fluorobenzyl)amino)-1,3,5-triazin-2-yl)-phenyl)methanol] | 30.2 µM | 0.24 |  |  |  | 
25 | Nc1nc(NCc2ccc(F)cc2)nc(-c2ccccc2CO)n1 [Compound 43, (2-(4-Amino-6-((4-fluorobenzyl)amino)-1,3,5-triazin-2-yl)-phenyl)methanol] | 107 µM | 0.11 |  |  |  | 
26 | Nc1nc(NCc2ccccc2Cl)nc(-c2ccccc2CO)n1 [Compound 44, (2-(4-Amino-6-((2-chlorobenzyl)amino)-1,3,5-triazin-2-yl)-phenyl)methanol] | 8.51 µM | 0.63 |  |  |  | 
27 | Nc1nc(NCc2cccc(Cl)c2)nc(-c2ccccc2CO)n1 [Compound 45, (2-(4-Amino-6-((3-chlorobenzyl)amino)-1,3,5-triazin-2-yl)-phenyl)methanol] | 10.7 µM | 0.59 |  |  |  | 
28 | Nc1nc(NCc2ccccc2C(F)(F)F)nc(-c2ccccc2CO)n1 [Compound 47, (2-(4-Amino-6-((2-(trifluoromethyl)benzyl)amino)-1,3,5-triazin-2-yl)phenyl)methanol] | 8.91 µM | 0.65 |  |  |  | 
29 | Nc1nc(NCc2cccc(C(F)(F)F)c2)nc(-c2ccccc2CO)n1 [Compound 48, (2-(4-Amino-6-((3-(trifluoromethyl)benzyl)amino)-1,3,5-triazin-2-yl)phenyl)methanol] | 7.76 µM | 0.76 |  |  |  | 
30 | Nc1nc(NCc2ccc(C(F)(F)F)cc2)nc(-c2ccccc2CO)n1 [Compound 49, (2-(4-Amino-6-((4-(trifluoromethyl)benzyl)amino)-1,3,5-triazin-2-yl)phenyl)methanol] | 9.33 µM | 0.79 |  |  |  | 
31 | Cc1ccccc1CNc1nc(N)nc(-c2ccccc2CO)n1 [Compound 50, (2-(4-Amino-6-((2-methylbenzyl)amino)-1,3,5-triazin-2-yl)-phenyl)methanol] | 20 µM | 0.26 |  |  |  | 
32 | Cc1cccc(CNc2nc(N)nc(-c3ccccc3CO)n2)c1 [Compound 51, (2-(4-Amino-6-((3-methylbenzyl)amino)-1,3,5-triazin-2-yl)-phenyl)methanol] | 39.8 µM | 0.26 |  |  |  | 
33 | Cc1ccc(CNc2nc(N)nc(-c3ccccc3CO)n2)cc1 [Compound 52, (2-(4-Amino-6-((4-methylbenzyl)amino)-1,3,5-triazin-2-yl)-phenyl)methanol] | 41.7 µM | 0.29 |  |  |  | 
34 | COc1ccccc1CNc1nc(N)nc(-c2ccccc2CO)n1 [Compound 53, (2-(4-Amino-6-((2-methoxybenzyl)amino)-1,3,5-triazin-2-yl)-phenyl)methanol] | 102 µM | −0.28 |  |  |  | 
35 | COc1cccc(CNc2nc(N)nc(-c3ccccc3CO)n2)c1 [Compound 54, (2-(4-Amino-6-((3-methoxybenzyl)amino)-1,3,5-triazin-2-yl)-phenyl)methanol] | 77.6 µM | −0.09 |  |  |  | 
36 | COc1ccc(CNc2nc(N)nc(-c3ccccc3CO)n2)cc1 [Compound 55] | 457 µM | −0.70 |  |  |  | 
37 | CCOc1ccc(CNc2nc(N)nc(-c3ccccc3CO)n2)cc1 [Compound 56, (2-(4-Amino-6-((4-ethoxybenzyl)amino)-1,3,5-triazin-2-yl)-phenyl)methanol] | 17 µM | 0.26 |  |  |  | 
38 | CC(C)Oc1ccc(CNc2nc(N)nc(-c3ccccc3CO)n2)cc1 [Compound 57, (2-(4-Amino-6-((4-isopropoxybenzyl)amino)-1,3,5-triazin-2-yl)-phenyl)methanol] | 10.2 µM | 0.38 |  |  |  | 
